In ChEMBL document CHEMBL1221280, “Discovery of achiral inhibitors of the hepatitis C virus NS3 protease based on 2(1H)-pyrazinones” (Bioorg Med Chem, 2010) one finds Ki data, which are given here for 19 molecules.

SMILES strings stand for the structures.

Assay [1] is described as follows: Inhibition of HCV NS3 protease by FRET assay. Set-up: species or system Hepacivirus hominis. The procedure, abridged: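 Full-length HCV NS3 (protease–helicase/NTPase) protein, protease activity read by FRET. Enzyme at 1 nM incubated 10 min at 30 °C in 50 mM HEPES pH 7.5, 10 mM DTT, 40% glycerol before measurement. Inhibitor Ki given with standard deviation. Wild type and the A156T and D168V variants were tested.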

The target in assay [2] is NS3 protease (Hepatitis C virus subtype 1b, UniProt Q0ZMF1, A156T). Kind of assay: Inhibition of HCV NS3 protease A156T mutant by FRET assay. Set-up: species or system Hepacivirus hominis. An outline of the steps: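 Protease activity of full-length HCV NS3 (protease–helicase/NTPase) was measured by FRET. 1 nM enzyme was incubated 10 min at 30 °C in 50 mM HEPES pH 7.5, 10 mM DTT, 40% glycerol before read-out.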

Broadly, the Ki is a measure of affinity in units of concentration, obtained from inhibition or displacement. As to `C=C[C@@H]1C[C@]1(NC(=O)C(c1ccccc1)n1c(C)c(Cl)nc(NCC(N)=O)c1=O)C(=O)NS(=O)(=O)C1CC1` (some centres undefined), in assay [1], the Ki turned out to be 12 µM.

With `C=C[C@@H]1C[C@]1(NC(=O)C(c1ccccc1)n1c(C)c(Cl)nc(NCC(=O)N2CCOCC2)c1=O)C(=O)NS(=O)(=O)C1CC1` (some centres undefined), in assay [1], the affinity, expressed as Ki, was 10 µM.

In the case of `C=C[C@@H]1C[C@]1(NC(=O)C(c1ccccc1)n1c(C)c(Cl)nc(NC(=O)OC(C)(C)C)c1=O)C(=O)NS(=O)(=O)C1CC1` (some centres undefined), the Ki in assay [1] was found to be 4.3 µM; in assay [2], 5.9 µM.

Regarding `C=C[C@@H]1C[C@]1(NC(=O)C(c1ccccc1)n1c(C)c(Cl)nc(NCCc2ccccc2)c1=O)C(=O)NS(=O)(=O)C1CC1` (some centres undefined), in assay [1], the inhibition constant Ki came out at 8.3 µM.

For the molecule `C=C[C@@H]1C[C@]1(NC(=O)C(c1ccccc1)n1c(C)c(Cl)nc(NC(=O)OC(C)(C)C)c1=O)C(=O)O` (stereo in doubt; 29b), the Ki in assay [1] stood at 13 µM.

For `Cc1c(Cl)nc(NC(=O)OC(C)(C)C)c(=O)n1C(C(=O)Nc1ccccc1C(=O)NS(=O)(=O)c1ccc(C(F)(F)F)cc1)c1ccccc1` (centres undefined), the Ki in assay [1] came out at 3.8 µM; in assay [2], 1.5 µM.

Take `C=C[C@@H]1C[C@]1(NC(=O)C(c1ccc(OC)cc1)n1c(C)c(Cl)nc(NC(=O)OC(C)(C)C)c1=O)C(=O)NS(=O)(=O)C1CC1` (some centres undefined): the Ki in assay [1] turned out to be 7.2 µM.

Molecule `C=C[C@@H]1C[C@]1(NC(=O)C(c1ccccc1)n1c(C)c(Cl)nc(N)c1=O)C(=O)NS(=O)(=O)C1CC1` (some centres undefined) displayed a Ki in assay [1] of 11 µM.

On to `C=C[C@@H]1C[C@]1(NC(=O)C(c1ccccc1)n1c(C)c(Cl)nc(NCCC(C)(C)C)c1=O)C(=O)NS(=O)(=O)C1CC1` (some centres undefined), for which, in assay [1], the Ki is 6.8 µM.

Take `O=C(O)CNc1nc(Cl)c(-c2ccccc2)n(CC(=O)Nc2ccccc2C(=O)NS(=O)(=O)c2ccc(C(F)(F)F)cc2)c1=O`: the Ki in assay [1] came out at 3 µM; in assay [2], 5.6 µM.

On to `O=C(O)CNc1nc(Cl)cn(C(C(=O)Nc2ccccc2C(=O)NS(=O)(=O)c2ccc(C(F)(F)F)cc2)c2ccccc2)c1=O` (centres undefined), for which the Ki in assay [1] was 2.3 µM; in assay [2], 1.8 µM.

The molecule `C=C[C@@H]1C[C@]1(NC(=O)C(c1ccccc1)n1c(C)c(Cl)nc(NCC(=O)N(C)C)c1=O)C(=O)NS(=O)(=O)C1CC1` (some centres undefined) had a Ki in assay [1] of 28 µM.

In turn, `Cc1c(Cl)nc(NCC(N)=O)c(=O)n1CC(=O)Nc1ccccc1C(=O)NS(=O)(=O)c1ccc(C(F)(F)F)cc1` came in with a Ki in assay [1] of 18 µM.

In assay [1], `C=C[C@@H]1C[C@]1(NC(=O)C(c1ccccc1)n1c(C)c(Cl)nc(NC(=O)OC(C)(C)C)c1=O)C(=O)O` (stereo in doubt; 29a) displayed a Ki of 11 µM.

Turning to `C=C[C@@H]1C[C@]1(NC(=O)[C@@H](NC(=O)[C@@H](NC(=O)OC(C)(C)C)C(C)(C)C)c1ccc(OC)cc1)C(=O)NS(=O)(=O)C1CC1`, the Ki in assay [1] was determined as 5.4 µM.

Molecule `Cc1c(Cl)nc(NC(=O)OC(C)(C)C)c(=O)n1C(C(=O)N[C@@H](CC1CC1)C(=O)NS(=O)(=O)C1CC1)c1ccccc1` (some centres undefined) came in with a Ki in assay [1] of 9.6 µM.

As for `O=C(O)CNc1nc(Cl)c(Cc2ccccc2)n(CC(=O)Nc2ccccc2C(=O)NS(=O)(=O)c2ccc(C(F)(F)F)cc2)c1=O`, the figures for the Ki in assay [1] and in assay [2] were 1.5 µM and 2.5 µM, respectively.

In assay [1], `C=C[C@@H]1C[C@]1(NC(=O)[C@H](NC(=O)[C@@H](NC(=O)OC(C)(C)C)C(C)(C)C)c1ccc(OC)cc1)C(=O)NS(=O)(=O)C1CC1` registered a Ki of 34 µM.

`C=C[C@@H]1C[C@]1(NC(=O)C(c1ccccc1)n1c(C)c(Cl)nc(NCCN2CCOCC2)c1=O)C(=O)NS(=O)(=O)C1CC1` (some centres undefined): affinity in assay [1] was put at a Ki of 11 µM.
